Results reported in ChEMBL document CHEMBL1141693, “Discovery of benzoylpiperazines as a novel class of potent and selective GlyT1 inhibitors” (Bioorg Med Chem Lett, 2008).
In brackets after ≈: the same amount, converted by molar mass. Activity calls are given as the source filed them. No cut-off for these calls is given here.

Key:
[1] = biological target: T1, Sodium- and chloride-dependent glycine transporter 1 (Homo sapiens, UniProt P48067); experiment: Inhibition of [3H]glycine uptake at human glycine transporter 1 expressed in CHO cells by scintillation counter; assay type: cell-based
T1 sequence (P48067 whole entry): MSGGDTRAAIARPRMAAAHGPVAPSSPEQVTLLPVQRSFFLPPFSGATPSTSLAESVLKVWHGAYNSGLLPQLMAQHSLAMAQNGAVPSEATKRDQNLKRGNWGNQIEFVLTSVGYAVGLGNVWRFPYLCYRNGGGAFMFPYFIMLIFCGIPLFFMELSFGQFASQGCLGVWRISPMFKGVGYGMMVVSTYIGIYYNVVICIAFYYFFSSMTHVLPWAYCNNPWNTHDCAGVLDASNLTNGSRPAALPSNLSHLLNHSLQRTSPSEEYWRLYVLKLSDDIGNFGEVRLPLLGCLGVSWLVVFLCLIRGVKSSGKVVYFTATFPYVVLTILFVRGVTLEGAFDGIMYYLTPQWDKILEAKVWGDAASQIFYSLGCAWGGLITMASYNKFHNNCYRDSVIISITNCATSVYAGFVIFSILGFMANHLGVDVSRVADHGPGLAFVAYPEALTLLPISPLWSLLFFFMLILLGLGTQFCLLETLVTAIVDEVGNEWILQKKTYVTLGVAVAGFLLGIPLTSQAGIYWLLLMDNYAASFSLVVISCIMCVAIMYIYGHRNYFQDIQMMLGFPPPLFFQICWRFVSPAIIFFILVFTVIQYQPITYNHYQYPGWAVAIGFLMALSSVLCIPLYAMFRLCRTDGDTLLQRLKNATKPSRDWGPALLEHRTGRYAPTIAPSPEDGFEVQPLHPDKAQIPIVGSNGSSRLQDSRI

[2] = Aqueous solubility in phosphate buffer at pH 6.5 by lyophilization solubility assay; assay type: physicochemical
Outline: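 Aqueous solubility was measured at pH 6.5 in a lyophilization solubility assay.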

Liver microsomes [3] = experiment: Metabolic stability in human liver microsomes assessed as intrinsic clearance per […] of protein; assay type: ADME, Microsome
Outline: (§1)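 Intrinsic clearance measured in liver microsomes from rat, mouse or human, expressed per mg microsomal protein.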

[4] = Metabolic stability in mouse liver microsomes assessed as intrinsic clearance per […] of protein; assay type: ADME, Microsome; outline: as §1
[5] = biological target: T2, Sodium- and chloride-dependent glycine transporter 2 (Homo sapiens, UniProt Q9Y345); experiment: Inhibition of [3H]glycine uptake at human glycine transporter 2 expressed in CHO cells by scintillation counter; assay type: cell-based
T2 sequence (Q9Y345 whole entry): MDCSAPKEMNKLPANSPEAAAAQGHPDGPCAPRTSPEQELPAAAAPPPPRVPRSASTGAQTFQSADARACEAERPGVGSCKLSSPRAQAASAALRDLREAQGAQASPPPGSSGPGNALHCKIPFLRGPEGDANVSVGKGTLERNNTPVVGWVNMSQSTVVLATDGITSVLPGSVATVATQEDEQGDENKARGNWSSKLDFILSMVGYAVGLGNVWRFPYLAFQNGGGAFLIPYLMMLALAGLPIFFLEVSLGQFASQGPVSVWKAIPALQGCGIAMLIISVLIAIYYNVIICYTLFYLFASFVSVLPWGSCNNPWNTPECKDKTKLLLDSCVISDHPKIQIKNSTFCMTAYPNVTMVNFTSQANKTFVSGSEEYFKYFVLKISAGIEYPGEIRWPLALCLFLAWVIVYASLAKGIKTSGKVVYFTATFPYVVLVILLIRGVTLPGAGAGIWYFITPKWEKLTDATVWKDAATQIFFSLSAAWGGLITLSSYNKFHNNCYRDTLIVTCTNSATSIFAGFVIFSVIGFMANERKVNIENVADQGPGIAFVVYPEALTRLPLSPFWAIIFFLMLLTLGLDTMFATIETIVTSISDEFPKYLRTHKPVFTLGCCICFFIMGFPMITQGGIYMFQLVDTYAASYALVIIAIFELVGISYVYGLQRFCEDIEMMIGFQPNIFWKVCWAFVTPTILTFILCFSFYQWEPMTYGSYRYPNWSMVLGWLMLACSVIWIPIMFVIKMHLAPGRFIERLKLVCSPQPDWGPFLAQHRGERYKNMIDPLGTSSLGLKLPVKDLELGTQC
Outline: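 [³H]-glycine uptake inhibition in cells transfected with human GlyT2 cDNA. EC50 is the average of at least two independent experiments.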

Homo sapiens = species: Homo sapiens; experiment: Selectivity ratio of IC50 for human glycine transporter 2 to IC50 for human glycine transporter 1
Outline: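 [³H]-glycine uptake inhibition in cells transfected with human GlyT1 or human GlyT2 cDNA. Each EC50 is the average of at least two independent experiments. Selectivity is the ratio of GlyT2 EC50 to GlyT1 EC50.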

[6] = Membrane permeability by PAMPA; assay type: ADME; conditions: read-out: permeability
Outline: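 PAMPA artificial-membrane permeation, reported as the permeation constant Pe in 10^-6 cm/s.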

Liver microsomes [7] = experiment: Metabolic stability in rat liver microsomes assessed as intrinsic clearance per […] of protein; assay type: ADME, Microsome; outline: as §1
[8] = Inhibition of phosphodiesterase at 10 uM
Outline: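 CEREP selectivity panel of 80 targets: transmembrane and soluble receptors, enzymes, ion channels and monoamine transporters. Single test concentration of 10 µM; read-out is percent inhibition.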

MAO-A = biological target: T3, MAO-A (Homo sapiens, UniProt P21397); experiment: Inhibition of MAOA at 10 uM
T3 sequence (P21397 whole entry): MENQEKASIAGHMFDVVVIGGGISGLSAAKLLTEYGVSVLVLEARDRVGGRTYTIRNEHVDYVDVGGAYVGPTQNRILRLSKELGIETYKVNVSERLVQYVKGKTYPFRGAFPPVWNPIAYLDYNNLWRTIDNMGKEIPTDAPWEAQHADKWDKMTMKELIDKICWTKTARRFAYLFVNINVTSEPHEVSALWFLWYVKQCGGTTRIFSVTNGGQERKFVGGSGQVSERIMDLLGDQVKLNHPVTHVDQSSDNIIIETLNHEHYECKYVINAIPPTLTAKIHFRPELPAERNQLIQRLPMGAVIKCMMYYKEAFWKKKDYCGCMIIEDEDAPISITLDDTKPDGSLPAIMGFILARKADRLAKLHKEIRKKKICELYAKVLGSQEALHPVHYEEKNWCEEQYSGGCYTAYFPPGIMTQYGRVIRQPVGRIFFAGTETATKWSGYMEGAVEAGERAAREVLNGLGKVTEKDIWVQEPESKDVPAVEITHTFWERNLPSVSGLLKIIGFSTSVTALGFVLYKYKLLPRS
Outline: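 CEREP selectivity screen across a panel of 80 targets (receptors, enzymes, ion channels, monoamine transporters). Percent inhibition was read at a single test concentration.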

[9] = biological target: T4, Catechol O-methyltransferase (Homo sapiens) (UniProt P21964); experiment: Inhibition of catechol-O-methyl transferase at 10 uM
T4 sequence (whole entry): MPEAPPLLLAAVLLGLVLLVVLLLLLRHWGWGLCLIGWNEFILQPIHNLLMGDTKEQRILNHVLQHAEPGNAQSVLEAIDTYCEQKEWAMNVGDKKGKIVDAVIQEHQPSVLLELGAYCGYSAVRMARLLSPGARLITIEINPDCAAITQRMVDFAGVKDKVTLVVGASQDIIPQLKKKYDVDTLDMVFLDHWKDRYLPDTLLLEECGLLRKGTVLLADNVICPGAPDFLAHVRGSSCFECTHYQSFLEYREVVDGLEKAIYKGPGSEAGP
Outline: (§2)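 Run within an outsourced CEREP selectivity screen of 80 targets (transmembrane and soluble receptors, enzymes, ion channels, monoamine transporters). The compound was tested at a single concentration and the read-out was percent inhibition of each target.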

[10] = biological target: Acetylcholinesterase (Homo sapiens) (UniProt P22303); experiment: Inhibition of acetylcholinesterase at 10 uM; outline: as §2
Sequence of Acetylcholinesterase (Homo sapiens) (P22303 whole entry): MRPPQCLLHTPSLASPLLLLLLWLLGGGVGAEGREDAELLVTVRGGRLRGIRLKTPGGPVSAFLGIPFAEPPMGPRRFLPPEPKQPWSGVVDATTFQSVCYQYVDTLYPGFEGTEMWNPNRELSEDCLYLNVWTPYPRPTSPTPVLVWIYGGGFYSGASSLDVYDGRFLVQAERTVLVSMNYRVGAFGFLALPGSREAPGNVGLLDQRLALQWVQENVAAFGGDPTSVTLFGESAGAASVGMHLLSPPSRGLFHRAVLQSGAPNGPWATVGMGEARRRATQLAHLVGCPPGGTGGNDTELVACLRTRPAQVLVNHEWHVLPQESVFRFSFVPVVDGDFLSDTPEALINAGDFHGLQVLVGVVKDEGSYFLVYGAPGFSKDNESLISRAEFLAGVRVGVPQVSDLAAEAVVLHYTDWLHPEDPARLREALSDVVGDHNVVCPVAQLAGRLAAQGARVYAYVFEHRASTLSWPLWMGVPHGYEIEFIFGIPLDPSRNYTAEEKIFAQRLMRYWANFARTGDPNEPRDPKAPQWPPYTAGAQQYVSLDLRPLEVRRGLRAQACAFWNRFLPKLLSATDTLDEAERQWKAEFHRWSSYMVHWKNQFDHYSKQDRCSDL

[11] = Fraction unbound in mouse plasma at 10 mg/kg, po; assay type: ADME, organism-based; set-up: dose 10 mg/kg, route oral
Cytochrome P450 2D6 = Cytochrome P450 2D6 (Homo sapiens, UniProt P10635); experiment: Inhibition of CYP2D6; assay type: ADME
Sequence of Cytochrome P450 2D6 (P10635 whole entry): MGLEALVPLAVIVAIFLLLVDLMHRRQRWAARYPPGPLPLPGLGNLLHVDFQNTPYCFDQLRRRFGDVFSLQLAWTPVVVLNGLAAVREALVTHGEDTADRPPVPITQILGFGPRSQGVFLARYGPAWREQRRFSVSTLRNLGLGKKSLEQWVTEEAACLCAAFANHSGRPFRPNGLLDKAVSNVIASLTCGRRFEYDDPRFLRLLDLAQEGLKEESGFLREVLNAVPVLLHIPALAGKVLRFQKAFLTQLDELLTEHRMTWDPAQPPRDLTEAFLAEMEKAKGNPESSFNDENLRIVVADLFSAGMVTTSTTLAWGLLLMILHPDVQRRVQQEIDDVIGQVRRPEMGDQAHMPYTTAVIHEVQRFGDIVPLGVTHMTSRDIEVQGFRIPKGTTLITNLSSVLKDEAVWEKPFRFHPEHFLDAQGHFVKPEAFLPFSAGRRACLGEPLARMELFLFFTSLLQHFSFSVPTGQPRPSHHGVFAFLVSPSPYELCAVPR

[12] = biological target: T5, Sodium- and chloride-dependent glycine transporter 2 (Homo sapiens) (UniProt Q9Y345); experiment: Inhibition of [3H]glycine uptake at human glycine transporter 2 expressed in CHO cells at 30 uM by scintillation counter; assay type: cell-based
T5 sequence (whole entry): T2 sequence (Q9Y345 whole entry)

[13] = Clearance in mouse at 2 mg/kg, iv; assay type: ADME, organism-based; set-up: dose 2 mg/kg, route intravenous; conditions: in vivo
[14] = Volume of distribution at steady state in mouse at 2 mg/kg, iv; assay type: ADME, organism-based; set-up: dose 2 mg/kg, route intravenous; conditions: in vivo, read-out: Vdss
[15] = Oral bioavailability in mouse at 10 mg/kg; assay type: ADME, organism-based; conditions: in vivo
[16] = Half life in mouse at 10 mg/kg, po; assay type: ADME, organism-based; set-up: dose 10 mg/kg, route oral; conditions: in vivo
[17] = Cmax in mouse plasma at 10 mg/kg, po; assay type: ADME, organism-based; set-up: dose 10 mg/kg, route oral
[18] = Cmax in mouse brain at 10 mg/kg, po; assay type: ADME, organism-based; set-up: dose 10 mg/kg, route oral
[19] = Ratio of drug level in brain to plasma in mouse at 10 mg/kg, po; assay type: ADME, organism-based; set-up: dose 10 mg/kg, route oral; conditions: read-out: BPR
Outline: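 Mouse pharmacokinetics after a 10 mg/kg oral dose. Brain/plasma ratio taken from brain Cmax (ng/g) and plasma Cmax (ng/mL). Values are the average of two independent experiments.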

Compound | EC50 [1] [nM] | solubility [2] [µg/mL] | clearance (Liver microsomes [3]) [µL/min/mg] | clearance [4] [µL/min/mg] | EC50 [5] [nM] | Ratio EC50 (Homo sapiens) | Papp [6] [×10⁻⁶ cm/s] | clearance (Liver microsomes [7]) [µL/min/mg] | further results
CC(C)Oc1ccc(S(C)(=O)=O)cc1C(=O)N1CCN(c2ccc(C(F)(F)F)cc2)CC1 | 82 | 62 (≈ 132 µM) | 0 | 0 |  |  |  |  | 
CC(=O)c1ccc(N2CCN(C(=O)c3cc(S(C)(=O)=O)ccc3N3CCOCC3)CC2)c(F)c1 | 70 | 30 (≈ 61.3 µM) | 26 |  | > 30000 | > 417 | 3.1 | 40 | inhibition [8]: < 20%; inhibition at 10 µM (MAO-A): < 20%; inhibition [9]: < 20%; inhibition [10]: < 20%
CS(=O)(=O)c1ccc(OCC2CC2)c(C(=O)N2CCN(c3ccc(C#N)cc3F)CC2)c1 | 16 | 31 (≈ 67.8 µM) | 4 | 9 |  |  | 3.2 |  | fraction unbound [11]: 0.12; IC50 (Cytochrome P450 2D6): > 29100 nM; Activity [12]: inactive; clearance [13]: 9.5 mL/min/kg; Vd [14]: 2.8 L/kg; bioavailability [15]: 100%; half-life [16]: 5.8 h; Cmax [17]: 3880 ng/mL; Cmax [18]: 373 ng/g; Kp [19]: 0.1
CNS(=O)(=O)c1ccc(N2CCOCC2)c(C(=O)N2CCN(c3ccc(C(C)=O)cc3F)CC2)c1 | 100 | 30 (≈ 59.5 µM) | 43 |  | > 30000 | > 300 | 5.3 | 106 | 
CS(=O)(=O)c1ccc(N2CCOCC2)c(C(=O)N2CCN(c3ccc(C(F)(F)F)cc3)CC2)c1 | 45 | 3 (≈ 6.03 µM) | 10 | 15 |  |  |  |  | 
CC(=O)c1ccc(N2CCN(C(=O)c3cc(C#N)ccc3N3CCOCC3)CC2)c(F)c1 | 180 | < 1 | 31 |  | 13000 | 72 | 6.1 | 53 | 
